According to the M2OR odorant receptor database:

Assays:
Details in all cases: stereoisomer not certain
UniProt Q8VGM2 = target: T1, UniProt Q8VGM2
T1 sequence (whole entry): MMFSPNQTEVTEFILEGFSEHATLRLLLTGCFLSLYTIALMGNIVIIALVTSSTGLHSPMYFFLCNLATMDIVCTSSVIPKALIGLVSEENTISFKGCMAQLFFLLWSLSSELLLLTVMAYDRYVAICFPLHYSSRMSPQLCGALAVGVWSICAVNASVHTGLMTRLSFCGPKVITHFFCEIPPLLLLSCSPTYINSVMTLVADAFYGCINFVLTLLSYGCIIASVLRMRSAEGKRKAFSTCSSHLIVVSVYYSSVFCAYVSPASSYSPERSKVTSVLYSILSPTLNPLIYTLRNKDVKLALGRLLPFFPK
In short: (§1)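 Each entry records the cell line, G-protein, co-transfected protein and tags used. Methods varied with the source, often transient luciferase assays in mammalian cell lines. A receptor–molecule pair is called responsive (active) if the original authors judged its signal statistically different from baseline and non-responsive (inactive) otherwise.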

UniProt Q8VGP6 = target: T2, UniProt Q8VGP6
T2 sequence (whole entry): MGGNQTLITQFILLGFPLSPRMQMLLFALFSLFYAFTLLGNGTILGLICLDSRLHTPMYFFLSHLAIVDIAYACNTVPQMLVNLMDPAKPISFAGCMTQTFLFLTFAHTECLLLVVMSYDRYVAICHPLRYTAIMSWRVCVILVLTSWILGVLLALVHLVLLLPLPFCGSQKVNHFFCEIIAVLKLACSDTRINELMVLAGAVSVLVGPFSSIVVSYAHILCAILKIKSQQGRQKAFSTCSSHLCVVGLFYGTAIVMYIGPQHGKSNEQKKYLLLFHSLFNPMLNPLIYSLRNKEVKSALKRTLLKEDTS
In short: as §1

UniProt Q8VGQ3 = target: T3, UniProt Q8VGQ3
T3 sequence (whole entry): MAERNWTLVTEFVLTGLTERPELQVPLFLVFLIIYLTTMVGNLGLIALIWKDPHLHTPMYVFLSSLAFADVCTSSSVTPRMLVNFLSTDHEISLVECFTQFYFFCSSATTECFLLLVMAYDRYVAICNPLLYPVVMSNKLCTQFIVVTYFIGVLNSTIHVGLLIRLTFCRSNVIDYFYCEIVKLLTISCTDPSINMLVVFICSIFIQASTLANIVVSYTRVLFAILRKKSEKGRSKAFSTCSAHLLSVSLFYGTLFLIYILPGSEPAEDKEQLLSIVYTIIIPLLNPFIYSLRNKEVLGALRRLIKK
In short: as §1

UniProt Q8VGT4 = target: T4, UniProt Q8VGT4
T4 sequence (whole entry): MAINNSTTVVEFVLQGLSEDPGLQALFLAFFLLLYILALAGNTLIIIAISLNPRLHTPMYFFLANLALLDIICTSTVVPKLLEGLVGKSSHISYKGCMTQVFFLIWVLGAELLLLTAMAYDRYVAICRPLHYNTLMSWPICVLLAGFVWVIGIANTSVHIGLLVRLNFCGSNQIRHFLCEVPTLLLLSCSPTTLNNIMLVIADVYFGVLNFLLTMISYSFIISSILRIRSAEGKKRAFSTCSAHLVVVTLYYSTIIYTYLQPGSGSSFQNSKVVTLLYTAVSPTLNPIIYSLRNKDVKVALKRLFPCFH
In short: as §1

UniProt Q8VGU3 = target: T5, UniProt Q8VGU3
T5 sequence (whole entry): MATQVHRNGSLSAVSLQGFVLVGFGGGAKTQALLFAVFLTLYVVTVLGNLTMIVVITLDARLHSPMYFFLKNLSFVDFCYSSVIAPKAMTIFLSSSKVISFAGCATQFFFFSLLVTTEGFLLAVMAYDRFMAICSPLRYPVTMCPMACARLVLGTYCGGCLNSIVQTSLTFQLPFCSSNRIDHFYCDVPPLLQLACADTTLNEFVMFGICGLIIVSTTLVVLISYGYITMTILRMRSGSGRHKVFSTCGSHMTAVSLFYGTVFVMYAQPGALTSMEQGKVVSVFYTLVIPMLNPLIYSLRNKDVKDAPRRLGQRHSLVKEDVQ
In short: as §1

UniProt Q8VGV1 = target: T6, UniProt Q8VGV1
T6 sequence (whole entry): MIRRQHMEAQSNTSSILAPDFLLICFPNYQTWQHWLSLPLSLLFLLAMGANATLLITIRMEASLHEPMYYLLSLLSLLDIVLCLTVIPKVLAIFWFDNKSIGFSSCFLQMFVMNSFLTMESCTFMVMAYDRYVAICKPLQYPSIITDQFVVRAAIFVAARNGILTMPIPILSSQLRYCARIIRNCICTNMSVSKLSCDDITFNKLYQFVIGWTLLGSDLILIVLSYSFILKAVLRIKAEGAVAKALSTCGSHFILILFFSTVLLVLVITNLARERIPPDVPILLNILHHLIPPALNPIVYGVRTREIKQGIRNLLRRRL
In short: as §1

UniProt Q8VGV7 = target: T7, UniProt Q8VGV7
T7 sequence (whole entry): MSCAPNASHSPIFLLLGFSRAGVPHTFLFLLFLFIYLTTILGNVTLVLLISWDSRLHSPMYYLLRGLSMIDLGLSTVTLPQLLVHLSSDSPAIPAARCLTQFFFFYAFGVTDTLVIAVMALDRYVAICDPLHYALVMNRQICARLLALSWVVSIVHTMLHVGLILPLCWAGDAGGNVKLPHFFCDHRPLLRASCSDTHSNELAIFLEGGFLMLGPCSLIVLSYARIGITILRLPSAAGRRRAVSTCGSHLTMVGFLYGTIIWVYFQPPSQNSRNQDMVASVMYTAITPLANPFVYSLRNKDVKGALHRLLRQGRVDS
In short: as §1

UniProt Q8VGX3 = target: T8, UniProt Q8VGX3
T8 sequence (whole entry): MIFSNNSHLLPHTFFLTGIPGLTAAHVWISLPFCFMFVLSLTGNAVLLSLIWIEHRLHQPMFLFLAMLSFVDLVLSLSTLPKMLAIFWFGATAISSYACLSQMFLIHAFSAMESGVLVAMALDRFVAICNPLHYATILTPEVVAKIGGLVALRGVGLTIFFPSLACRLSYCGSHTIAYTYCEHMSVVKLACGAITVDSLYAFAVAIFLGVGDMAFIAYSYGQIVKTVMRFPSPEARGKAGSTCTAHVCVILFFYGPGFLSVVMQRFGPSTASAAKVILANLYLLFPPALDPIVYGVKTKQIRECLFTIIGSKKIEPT
In short: as §1

UniProt Q8VGX5 = target: T9, UniProt Q8VGX5
T9 sequence (whole entry): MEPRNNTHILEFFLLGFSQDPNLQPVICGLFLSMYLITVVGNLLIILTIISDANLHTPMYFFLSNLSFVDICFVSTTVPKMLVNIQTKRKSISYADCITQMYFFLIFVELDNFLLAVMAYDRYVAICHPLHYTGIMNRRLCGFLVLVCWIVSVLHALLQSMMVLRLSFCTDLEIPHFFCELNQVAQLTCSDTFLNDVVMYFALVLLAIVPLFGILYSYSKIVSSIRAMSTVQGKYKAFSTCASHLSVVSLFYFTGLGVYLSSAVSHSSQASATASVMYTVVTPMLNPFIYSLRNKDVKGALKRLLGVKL
In short: as §1

UniProt Q8VGW5 = target: T10, UniProt Q8VGW5
T10 sequence (whole entry): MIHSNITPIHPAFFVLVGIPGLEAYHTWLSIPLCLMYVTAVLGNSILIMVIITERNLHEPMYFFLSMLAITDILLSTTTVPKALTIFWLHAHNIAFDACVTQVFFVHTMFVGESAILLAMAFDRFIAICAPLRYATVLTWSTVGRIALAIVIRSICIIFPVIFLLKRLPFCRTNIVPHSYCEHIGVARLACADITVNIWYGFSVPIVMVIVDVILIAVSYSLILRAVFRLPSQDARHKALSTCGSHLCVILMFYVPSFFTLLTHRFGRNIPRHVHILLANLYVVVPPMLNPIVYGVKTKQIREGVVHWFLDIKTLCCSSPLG
In short: as §1

Measured: odorant receptor agonist call

CC(=O)OCc1ccccc1
active: UniProt Q8VGP6 | UniProt Q8VGX5
not listed: UniProt Q8VGW5
inactive: all other assays above

CCCCCCOC(C)=O
not listed: UniProt Q8VGW5
inactive: all other assays above

COc1nccnc1C(C)C
inactive: UniProt Q8VGU3 | UniProt Q8VGV7 | UniProt Q8VGX3 | UniProt Q8VGX5

CCCCCC=CCCC=O
inactive: UniProt Q8VGU3 | UniProt Q8VGV7 | UniProt Q8VGX3 | UniProt Q8VGX5

CC=CC(=O)C1=C(C)CCCC1(C)C
inactive: UniProt Q8VGU3 | UniProt Q8VGV7 | UniProt Q8VGX3
active: UniProt Q8VGX5

CCc1ccccc1O
inactive: UniProt Q8VGU3 | UniProt Q8VGV7 | UniProt Q8VGX3 | UniProt Q8VGX5

CCCCCCCCCC=CC=O
inactive: UniProt Q8VGU3 | UniProt Q8VGV7 | UniProt Q8VGX3 | UniProt Q8VGX5

Cc1c(C)c(C)c(C=O)c(C)c1C
inactive: UniProt Q8VGU3 | UniProt Q8VGV7 | UniProt Q8VGX3 | UniProt Q8VGX5

CCCCCC(C)O (stereo unspecified)
inactive: UniProt Q8VGU3 | UniProt Q8VGV7 | UniProt Q8VGX3 | UniProt Q8VGX5

CC(C)CS
inactive: UniProt Q8VGU3 | UniProt Q8VGV7 | UniProt Q8VGX3 | UniProt Q8VGX5

Cc1occc1SSc1ccoc1C
inactive: UniProt Q8VGU3 | UniProt Q8VGV7 | UniProt Q8VGX3 | UniProt Q8VGX5

Cc1ccccc1OC(=O)C(C)C
inactive: UniProt Q8VGU3 | UniProt Q8VGV7 | UniProt Q8VGX3 | UniProt Q8VGX5

CC=Cc1ccc(OC)cc1
inactive: UniProt Q8VGU3 | UniProt Q8VGV7 | UniProt Q8VGX3 | UniProt Q8VGX5

CCSSCC
inactive: UniProt Q8VGU3 | UniProt Q8VGV7 | UniProt Q8VGX3 | UniProt Q8VGX5

C1CCOCC1
inactive: UniProt Q8VGU3 | UniProt Q8VGV7 | UniProt Q8VGX3 | UniProt Q8VGX5

COc1ccccc1
inactive: UniProt Q8VGU3 | UniProt Q8VGV7 | UniProt Q8VGX3 | UniProt Q8VGX5

CCc1ncc(C)nc1CC
inactive: UniProt Q8VGU3 | UniProt Q8VGV7 | UniProt Q8VGX3 | UniProt Q8VGX5

COc1cnccn1
inactive: UniProt Q8VGU3 | UniProt Q8VGV7 | UniProt Q8VGX3 | UniProt Q8VGX5

CCCCCCCCCCOC(C)=O
inactive: UniProt Q8VGU3 | UniProt Q8VGV7 | UniProt Q8VGX3 | UniProt Q8VGX5

CCCCCCCCC=CC=O
inactive: UniProt Q8VGU3 | UniProt Q8VGV7 | UniProt Q8VGX3 | UniProt Q8VGX5

CCC(C)O (stereo unspecified)
inactive: UniProt Q8VGU3 | UniProt Q8VGV7 | UniProt Q8VGX3 | UniProt Q8VGX5

CCc1ccc(O)cc1
inactive: UniProt Q8VGU3 | UniProt Q8VGV7 | UniProt Q8VGX3 | UniProt Q8VGX5

CCSCC
inactive: UniProt Q8VGU3 | UniProt Q8VGV7 | UniProt Q8VGX3 | UniProt Q8VGX5

CCC=CCCC=CC=O
inactive: UniProt Q8VGU3 | UniProt Q8VGV7 | UniProt Q8VGX3 | UniProt Q8VGX5

CC=C(C)C=O
inactive: UniProt Q8VGU3 | UniProt Q8VGV7 | UniProt Q8VGX3 | UniProt Q8VGX5

CCOC(=O)C(C)CC (stereo unspecified)
inactive: UniProt Q8VGU3 | UniProt Q8VGV7 | UniProt Q8VGX3 | UniProt Q8VGX5

C=CC(=C)CCC=C(C)CCC=C(C)C
inactive: UniProt Q8VGU3 | UniProt Q8VGV7 | UniProt Q8VGX3 | UniProt Q8VGX5

C=C(C)C1CC=C(C)CC1 (stereo unspecified)
inactive: UniProt Q8VGU3 | UniProt Q8VGV7 | UniProt Q8VGX5
active: UniProt Q8VGX3

CCc1nccnc1CC
inactive: UniProt Q8VGU3 | UniProt Q8VGV7 | UniProt Q8VGX3 | UniProt Q8VGX5

CCCO
inactive: UniProt Q8VGU3 | UniProt Q8VGV7 | UniProt Q8VGX3 | UniProt Q8VGX5

CCCCCOC(=O)CCC
inactive: UniProt Q8VGU3 | UniProt Q8VGV7 | UniProt Q8VGX3 | UniProt Q8VGX5

COC(OC)c1ccccc1
inactive: UniProt Q8VGU3 | UniProt Q8VGV7 | UniProt Q8VGX3 | UniProt Q8VGX5

CCCCCCC=CC=O
inactive: UniProt Q8VGU3 | UniProt Q8VGV7 | UniProt Q8VGX3 | UniProt Q8VGX5

OCCc1ccccc1
active: UniProt Q8VGX5
inactive: UniProt Q8VGU3 | UniProt Q8VGV7 | UniProt Q8VGX3

CCCCCCC(=O)OCCCC
inactive: UniProt Q8VGU3 | UniProt Q8VGV7 | UniProt Q8VGX3 | UniProt Q8VGX5

CCCCOC(=O)CCC
inactive: UniProt Q8VGW5
